Data published in ChEMBL document CHEMBL4014264, “Benzoyltyramine Alkaloids Atalantums A-G from the Peels of Atalantia monophylla and Their Cytotoxicity against Cholangiocarcinoma Cell Lines” (J Nat Prod, 2017).

Tests used:
[1] = Cytotoxicity against human KKU-M214 cells assessed as reduction in cell viability after 72 hrs by SRB assay; assay type: functional, cell-based; conditions: KKU-M214, 72 h
Summary of the method: (§1)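 Cholangiocarcinoma cells seeded at (1−2) × 10^4 cells/well, grown 24 h at 37 °C, then dosed in triplicate to final 0.025−20 μg/well, with 0.1% DMSO solvent control. Starting plates read after 1 h, treated plates after 72 h, by SRB. Viability % = (OD treated day 3 − OD start)/(OD control day 3 − OD start) × 100. IC50 taken from dose–response curves.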

[2] = Potency index, ratio of ellipticine IC50 to compound IC50 for human KKU-M156 cells; assay type: functional
[3] = Cytotoxicity against human KKU-M156 cells assessed as reduction in cell viability after 72 hrs by SRB assay; assay type: functional, cell-based; conditions: KKU-M156, 72 h; summary of the method: as §1
[4] = Cytotoxicity against human KKU-M213 cells assessed as reduction in cell viability after 72 hrs by SRB assay; assay type: functional, cell-based; conditions: KKU-M213, 72 h; summary of the method: as §1

Compound	IC50 [1]	Ratio IC50 [2]	IC50 [3]	IC50 [4]
O=c1[nH]cc(F)c(=O)[nH]1 [FLUOROURACIL]	3.76 µM	–	–	–
CCCCCCCCCCCCCCCC(=O)OC(CC(O)/C(C)=C/COc1ccc(CCNC(=O)c2ccccc2)cc1)C(C)(C)O (racemic)	8.44 µM	4.7	1.97 µM	23.5 µM
CCCCCCCCCCCCCCCC(=O)OC(CC(O)C(C)(C)O)/C(C)=C/COc1ccc(CCNC(=O)c2ccccc2)cc1 (racemic)	27.4 µM	–	2.8 µM	5.63 µM
C/C(=C\COc1ccc(CCNC(=O)c2ccccc2)cc1)C(O)CC(O)C(C)(C)O (stereo unspecified)	11.1 µM	–	26.8 µM	25.8 µM
CCCCCCCCCCCCCCCC(=O)OC(CC1OC1(C)C)/C(C)=C/COc1ccc(CCNC(=O)c2ccccc2)cc1 (stereo unspecified)	14.9 µM	–	21 µM	2.71 µM
Cc1c2ccncc2c(C)c2c1[nH]c1ccccc12 [ELLIPTECINE]	–	–	–	6.58 µM
CCCCCCCCCCCCCCCC(=O)OC(CC(OC(C)=O)C(C)(C)O)/C(C)=C/COc1ccc(CCNC(=O)c2ccccc2)cc1 (racemic)	3.06 µM	–	22 µM	34.8 µM
CCCCCCCCCCCCCCCCCC(=O)OC(CC(OC(C)=O)C(C)(C)O)/C(C)=C/COc1ccc(CCNC(=O)c2ccccc2)cc1 (racemic)	12.4 µM	–	24 µM	29.1 µM
CCCCCCCCCCCCCCCC(=O)OC(C)(C)C(O)CC(O)/C(C)=C/COc1ccc(CCNC(=O)c2ccccc2)cc1 (racemic)	20.5 µM	–	31.5 µM	16.1 µM
CC(=O)OC(CC1OC1(C)C)/C(C)=C/COc1ccc(CCNC(=O)c2ccccc2)cc1 (stereo unspecified)	31.5 µM	–	29.1 µM	11.1 µM
CC(=O)OC(CC(O)C(C)(C)O)/C(C)=C/COc1ccc(CCNC(=O)c2ccccc2)cc1 (stereo unspecified)	44.5 µM	–	49.7 µM	28.8 µM
C/C(=C\COc1ccc(CCNC(=O)c2ccccc2)cc1)C1CC(O)C(C)(C)O1 (racemic)	7.37 µM	–	21.5 µM	12.2 µM
CCCCCCCCCCCCCC(=O)OC(CC(OC(C)=O)C(C)(C)O)/C(C)=C/COc1ccc(CCNC(=O)c2ccccc2)cc1 (racemic)	24 µM	–	24.5 µM	2.36 µM
